Positions of bridges follow the written chain, without caps; N, C: chain ends. Chains are numbered I, II in the order given. No end group written: not given here.
What was measured:
CD45 receptor [1] = biological target: T1, CD45 receptor (Homo sapiens, UniProt P08575); format: cell-based; conditions: CD45 blocked with monoclonal antibody and blocking peptide, n = 5
T1 sequence (P08575 195-577 limits assumed): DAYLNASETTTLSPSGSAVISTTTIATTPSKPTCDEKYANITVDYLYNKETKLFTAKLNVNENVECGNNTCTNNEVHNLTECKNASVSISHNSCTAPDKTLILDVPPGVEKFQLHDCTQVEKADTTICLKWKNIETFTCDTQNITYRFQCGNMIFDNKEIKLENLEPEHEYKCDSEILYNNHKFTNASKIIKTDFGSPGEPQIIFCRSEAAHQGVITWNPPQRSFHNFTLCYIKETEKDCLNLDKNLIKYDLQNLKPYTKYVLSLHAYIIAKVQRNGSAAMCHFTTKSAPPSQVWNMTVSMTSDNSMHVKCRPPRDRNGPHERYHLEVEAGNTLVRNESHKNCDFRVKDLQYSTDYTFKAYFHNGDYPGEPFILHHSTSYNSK

MDA-MB-231 cells = test: Tumor cell density by inverted microscope, MDA-MB-231; format: cell-based, human; conditions: 10 μg/ml; for effect on MDA-MB-231 tumor cells in the absence of PBMCs: monolayer without PBMC, microscope
Procedure, shortened: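 Tumor cells (MDA-MB-231 or MDA-MB-468, 4x10^5/2 ml) were plated overnight, then cultured with or without donor PBMCs (2x10^6/ml). Test compound or scrambled peptide was added at 10 µg/ml at 37°C, 5% CO2. Wells were washed once with PBS and cell density was documented by inverted light microscopy.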

[2] = system: MCF-10A normal breast cells; test: MCF-10A cell killing by FACS; format: cell-based, human; conditions: for spontaneous cell apoptosis (killing) of MCF-10A cells: 10 μg/ml, 4–6 days, PBMC+MCF-10A, N = 3, mean ± SD
Procedure, shortened: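 MCF-10A cells were co-cultured with donor PBMCs (2x10^6/ml) plus test compound or scrambled peptide at 37°C, 5% CO2. Adherent cells were then detached. Anti-CD45 staining was used to exclude leukocytes, and apoptosis in the gated CD45-negative cells was measured by Annexin V/PI flow cytometry.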

CD45 signaling pathway [3] = test: CD45 signal transduction by western blot, PBMC/MDA-MB-231 co-cultures; format: cell-based, human; conditions: 10 µg/ml, n = 9, p <0.27
[4] = Stability in human whole blood; format: in vitro ADME
MDA-MB-231 xenograft = test: MDA-MB-231 tumor xenograft in nude mice given human PBMCs; format: in vivo, BALB/C nude mice; conditions: for increase in human IFN-γ secretion in serum versus S-C24D group: 13 days after PBMC administration, p <0.05
Procedure, shortened: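 Female BALB/c nude mice (5–6 weeks) received 4x10^6 MDA-MB-231 cells s.c. in the right flank. At ~100 mm3 (day 6) they were randomized. Human PBMCs from 2 female donors were pre-incubated 5 min with test compound, scrambled peptide or PBS, then given IV. Treatment (60 or 300 µg/mouse in 200 µl PBS) followed IV twice weekly for 2 weeks. At 13 days, serum human IFNγ was measured. Paraffin tumor sections (pH 6 retrieval) were immunostained for CD45, activated CD56, CD8 and cleaved caspase-3, and 5 fields/slide on 5 slides were quantified.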

CD45 receptor [5] = biological target: T1, CD45 receptor; test: FACS analysis of C24D binding to PBMC sub-populations
CD45 signaling pathway [6] = format: cell-based, human; conditions: incubated with C24D for 5 to 24 hours, 5 separate experiments
[7] = system: PBMCs co-cultured with MDA-MB-231; test: Cytokine secretion by ELISA in supernatants of PBMC/MDA-MB-231 co-cultures; format: cell-based, human
Procedure, shortened: (§1)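 Target cells (MDA-MB-231, MDA-MB-468 or DMEM/10% FCS-grown MCF-10A; 4x10^5/2 ml) were plated overnight. PBMCs (2x10^6/ml, RPMI with 5% AB serum) were added, with test compound added at once (0.1–60 µg/ml) and scrambled peptide as control, at 37°C, 5% CO2. Supernatants were cleared (1200 rpm, 10 min) and stored at −80°C. IFNγ, TNFα, IL-2 and IL-1β were measured by ELISA.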

CD45 signaling pathway [8] = test: Protein phosphorylation by western blot in fresh PBMCs from TNBC patients; format: cell-based, human; conditions: fresh PBMCs from 5 TNBC patients, C24D 5 to 60 minutes, mean ± SD
Procedure, shortened: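 PBMCs were lysed in buffer containing phosphatase inhibitors (NaF, Na3VO4, β-glycerophosphate), freeze-thawed once and cleared at 14,000 rpm. Lysates were run on 10% SDS-PAGE and blotted for phospho-Lck Y505, phospho-Lck Y394, phospho-VAV-1 Y174 and phospho-ZAP70 Y493, with GAPDH as loading control. Bands were quantified by infrared imaging, normalized to control, and reported as mean ± SD.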

[9] = system: PBMCs from healthy female donors co-cultured with MDA-MB-231; test: FACS of activated PBMC sub-populations in co-cultures with MDA-MB-231; format: cell-based, human
Procedure, shortened: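 Lymphocytes were recovered from tumor/PBMC co-cultures; samples with >98% CD45+ cells were used. Cells (0.5x10^6/50 µl PBS) were stained for CD4, CD8, CD56, NKG2D, CD14, CD69, CD57 and CD137. Gated live cells were analysed by flow cytometry; mean ± SD reported, ANOVA with Tukey-Kramer.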

CD45 signaling pathway [10] = test: CD45 signal transduction by intracellular FACS, PBMC/MDA-MB-231 co-cultures; format: cell-based, human; conditions: PBMCs co-cultured with MDA-MB-231 for 24hs, C24D for 15 minutes
Procedure, shortened: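 PBMCs (2x10^6/ml, RPMI with 5% AB serum) were co-cultured for 24 h at 37°C, 5% CO2 with MDA-MB-231 cells pre-plated overnight (4x10^5/2 ml). Test compound was then added for 15 minutes. Phosphorylation was read by FACS in live PBMCs and normalized to the scrambled-peptide control.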

CD45 receptor [11] = biological target: T2, CD45 receptor (Homo sapiens, UniProt P08575); format: in vitro ADME; conditions: 1.5 μM C24D, 3 hours after adding, ELISA read-out
T2 sequence (P08575 26-1306): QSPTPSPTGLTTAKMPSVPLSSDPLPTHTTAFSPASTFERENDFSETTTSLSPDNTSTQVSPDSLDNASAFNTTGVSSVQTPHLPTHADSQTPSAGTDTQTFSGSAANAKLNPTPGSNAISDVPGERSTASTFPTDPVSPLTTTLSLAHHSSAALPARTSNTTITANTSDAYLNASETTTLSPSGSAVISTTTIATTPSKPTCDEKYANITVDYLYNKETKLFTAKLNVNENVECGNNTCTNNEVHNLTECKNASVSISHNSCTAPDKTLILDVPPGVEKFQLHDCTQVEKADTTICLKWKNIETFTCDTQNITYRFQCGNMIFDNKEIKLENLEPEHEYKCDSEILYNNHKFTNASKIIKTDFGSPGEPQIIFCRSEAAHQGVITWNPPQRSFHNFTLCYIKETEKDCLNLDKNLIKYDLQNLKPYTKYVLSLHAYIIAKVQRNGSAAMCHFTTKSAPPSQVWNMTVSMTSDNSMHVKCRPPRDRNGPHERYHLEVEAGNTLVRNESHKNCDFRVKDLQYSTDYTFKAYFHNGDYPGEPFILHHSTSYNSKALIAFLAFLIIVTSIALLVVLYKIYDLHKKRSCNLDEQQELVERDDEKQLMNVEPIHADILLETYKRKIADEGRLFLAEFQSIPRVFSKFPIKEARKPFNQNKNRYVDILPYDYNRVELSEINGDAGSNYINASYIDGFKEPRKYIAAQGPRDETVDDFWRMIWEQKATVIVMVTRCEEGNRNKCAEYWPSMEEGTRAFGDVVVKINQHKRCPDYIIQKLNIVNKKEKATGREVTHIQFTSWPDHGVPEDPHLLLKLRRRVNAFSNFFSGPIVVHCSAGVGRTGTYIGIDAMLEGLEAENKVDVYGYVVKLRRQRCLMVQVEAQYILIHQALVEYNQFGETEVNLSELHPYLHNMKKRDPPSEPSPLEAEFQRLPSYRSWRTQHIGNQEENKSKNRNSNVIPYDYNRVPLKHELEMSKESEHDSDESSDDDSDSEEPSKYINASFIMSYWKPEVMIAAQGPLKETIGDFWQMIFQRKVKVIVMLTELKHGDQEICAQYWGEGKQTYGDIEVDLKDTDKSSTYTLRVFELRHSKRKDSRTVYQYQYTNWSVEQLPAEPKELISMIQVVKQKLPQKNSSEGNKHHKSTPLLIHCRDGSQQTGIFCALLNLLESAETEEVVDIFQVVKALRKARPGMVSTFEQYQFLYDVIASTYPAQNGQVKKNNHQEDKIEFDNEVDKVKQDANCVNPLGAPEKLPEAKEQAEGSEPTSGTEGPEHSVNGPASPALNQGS

[12] = system: PBMCs co-cultured with MCF-10A; test: Cytokine secretion in co-cultures of MCF-10A normal breast cells and PBMCs; format: cell-based, human; conditions: MCF-10A/PBMC co-culture after C24D, n = 3
Procedure, shortened: as §1

[13] = 10 μg/ml C24D added to co-cultures
[14] = 10 μg/ml C24D, PBMCs from 11 healthy female donors, mean ± SD

With “CG-PPRIHPLKRISRTRLPRLHRPFHIS [S-C24D, reference compound]” the “IFN-γ in supernatants of co-cultures with blocked CD45 receptor” value (CD45 receptor [1]) was 108 ± 20 pg/mL, the “effect on MDA-MB-231 tumor cells in the absence of PBMCs” value (MDA-MB-231 cells) was “no effect” and the “spontaneous cell apoptosis (killing) of MCF-10A cells” value [2] was 7.25 ± 2.34%.
In the case of “I: CGHHLLRPRRRKRPHSIPTPILIFRSP / II: CGHHLLRPRRRKRPHSIPTPILIFRSP (disulfide I:1-II:1) [C24D]”, the “phosphorylation of Lck Y394” value (CD45 signaling pathway [3]) is reported as “increased, but not significant statistically”, the half-life [4] is reported as 2.75 h and the “tumor cell apoptosis (Cleaved Caspase-3 immunofluorescence)” value (MDA-MB-231 xenograft; 60 μg (p <0.0013) and 300 μg (p <0.049) per mouse) is reported as “significant increase”. For the same substance, the “increase in human IFN-γ secretion in serum versus S-C24D group” value (MDA-MB-231 xenograft; 60 μg per mouse) was 68%, the “increase in human IFN-γ secretion in serum versus S-C24D group” value (MDA-MB-231 xenograft; 300 μg per mouse) was 82% and the “infiltration of human CD45+ cells in the tumor (immunofluorescence)” value (MDA-MB-231 xenograft; 60 and 300 μg doses vs S-C24D, p <0.015 and p <0.023) was “significantly induced”. The “tumor-infiltrating NK (activated CD56+) cells (immunofluorescence)” value (MDA-MB-231 xenograft; 60 or 300 μg per mouse, p <0.011 and p <0.042) was “significant increase”, the “tumor-infiltrating human CD8 T cells (immunofluorescence)” value (MDA-MB-231 xenograft; 60 or 300 μg per mouse, p <0.07 and p <0.1) was “non-significant” and the “percentage of C24D binding to CD16 after exposure to tumor cells” value (CD45 receptor [5]) was “not affected”. The “leukocyte sub-populations that bound C24D” value (CD45 receptor [5]; PBMCs from healthy female donors, C24D conjugated to Alexa-488 dye) was “all 9 of the tested T, NK and monocyte sub-populations bound C24D”, the “percentage of CD45+ gated PBMCs that bind C24D (double staining)” value (CD45 receptor [5]; anti CD45 monoclonal antibody (CD45-APC) and C24D-Alexa-488 conjugated peptide) was 100% and the “effect of C24D treatment on C24D binding to CD8 and NKG2D sub-populations exposed to MDA-MB-231” value (CD45 receptor [5]; p <0.05) was “reversed the decrease”. The “Lck, ZAP70 and VAV-1 activation in fresh PBMCs from healthy donors in the absence of tumors” value (CD45 signaling pathway [6]) was “no effect”, the “IFN-γ in supernatants of co-cultures with blocked CD45 receptor” value (CD45 receptor [1]) was 107 ± 27 pg/mL and the “increase in secretion of IL-2” value ([7]; C24D 4–6 days, MDA-MB-231/PBMC co-cultures, n = 7, p < 0.0007) was 92.2%. For the same substance, the “increase in secretion of TNF-α” value ([7]; C24D 4–6 days, MDA-MB-231/PBMC co-cultures, n = 7, p < 0.04) was 98%, the “increase in secretion of IFN-γ” value ([7]; C24D 4–6 days, MDA-MB-231/PBMC co-cultures, n = 8, p <0.03) was 90% and the “cytokine secretion (IFNγ, IL-2, TNFα, IL-1β) in PBMCs alone” value ([7]; C24D added to PBMCs alone, no tumor cells) was “No effect”. For the same substance, the “secretion of IL-1β by monocytes” value ([7]; C24D added to co-cultures) was “non-significant effect”, the “tumor apoptosis seen by microscope in PBMC/MDA-MB-231 co-cultures” value (MDA-MB-231 cells; PBMCs from healthy donors) was “massive tumor apoptosis” and the “effect on MDA-MB-231 tumor cells in the absence of PBMCs” value (MDA-MB-231 cells) was “no effect”. For the same substance, the “phosphorylation of Lck Y394 after addition of C24D, normalized to control” value (CD45 signaling pathway [8]) was 117.4 ± 36.2%, the “phosphorylation of Lck Y505 after addition of C24D, normalized to control” value (CD45 signaling pathway [8]) was 79.2 ± 3.6% and the “phosphorylation of VAV-1 after addition of C24D, normalized to control” value (CD45 signaling pathway [8]) was 88.4 ± 26.9%. The “phosphorylation of ZAP70 Y493 after addition of C24D, normalized to control” value (CD45 signaling pathway [8]) was 116.4 ± 10.4%, the CD57 expression [9, 13] was “not influenced” and the “percentage of NKG2D+ and CD45RO+ cells” value [9, 13] was “not influenced”. For the same substance, the “percentage of CD4+/CD69+ cells” value [9, 14] was 4.1 ± 1.58%, the “percentage of CD8+/CD69+ cells” value [9, 14] was 33.23% and the “phosphorylation of Y394 in Lck” value (CD45 signaling pathway [10]; n = 3) was “increase”. For the same substance, the “increase of the phosphorylation of VAV-1 versus control” value (CD45 signaling pathway [10]; n = 3, mean ± SD) was 36.2 ± 4.0%, the “increase of the phosphorylation of Y493 in ZAP70 versus control” value (CD45 signaling pathway [10]; n = 3, mean ± SD) was 50.13 ± 10.2% and the “decrease of binding to CD45 in the presence of human plasma” value (CD45 receptor [11]) was 20%. For the same substance, the “spontaneous cell apoptosis (killing) of MCF-10A cells” value [2] was 6.47 ± 0.94%, the “killing in MCF-10A and PBMCs co-cultures” value ([2]; treatment with C24D) was “failed to induce killing” and the TNF-α concentration [12] was 5.6 ± 0.2 pg/mL.

Reference: article PMC8158046 (Oncoimmunology, 2021)
